NPY-Y1 antag – NPY-Y1 receptor antagonists, primary screen, cell-based; Neuropeptide Y receptor type 1 (Homo sapiens), P25929; HEK293-CNG Y1 cells, membrane potential fluorescence; NPY at EC95, then isoproterenol; inhibition, % at 3.6 µM; 200,000 tested, 1% active;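 active = inhibition above the campaign mean inhibition of all tested compounds plus 3 SD, cut at about 20% in these data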;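 also: 0% = DMSO wells given NPY plus isoproterenol and 100% = isoproterenol alone without NPY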
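material = HEK293 cells with Y1 receptor plus CNG channel | also added = NPY 25 nM then isoproterenol 1 µM plus Ro 20-1724 25 µM | schedule = dye 3 h, compound 60 min room temperature, stimulation 45 min | measured by = membrane potential fluorescence | benchmarks = high control isoproterenol alone, low control NPY with isoproterenol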
MT stabilizer – microtubule stabilizers in HeLa cells, primary screen, imaging, high-content imaging | HeLa tubulin immunostaining HCS, 24 h; share of cells brighter than vehicle mean+2SD | % tubulin-high responders, % at 10 µM | 200,000 tested, 0.83% active;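 active = plate Z-score above 3 for both tubulin-high and condensed-nucleus cell shares, with cell loss under 80%, at 10 µM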;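 also: anti alpha tubulin signal scored within the nucleus-defined area of each cell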
bCat nuc transl – modulators of beta-catenin nuclear translocation, primary screen, imaging, HeLa cells, immunofluorescence, high-content | nuclear translocation activity, % at 5 µM | 190,000 tested, 0.3% active;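 active = nuclear translocation activity above 50% at 5 µM, with a well cell count of 50 or more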;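 also: per-cell ratio of nuclear to cytoplasmic median beta-catenin stain intensity; plate controls were DMSO negative control for no effect and GSK-3 inhibitor IX positive control for full effect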
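Test system: human HeLa cell line; Doses: 5 µM primary, 0.02–20 µM confirmation; Incubation: 24 h compound exposure, 37°C; Detection: beta-catenin immunofluorescence imaging with DAPI; Read-out: beta-catenin nuclear/cytoplasmic ratio, % activation.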
NPY Y2 blocker – NPY-Y2 receptor antagonists, primary screen, cell-based; NPY-Y2 expressing cells, antagonist mode; AID 793, 2007; 140,000 tested, 0.99% active; inhibition, % at 2.7 µM; in the data active = inhibition above about 17%;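 also: 0% = vehicle with agonist challenge and 100% = reference antagonist with challenge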
Target sequence (P49146 whole entry, looked up): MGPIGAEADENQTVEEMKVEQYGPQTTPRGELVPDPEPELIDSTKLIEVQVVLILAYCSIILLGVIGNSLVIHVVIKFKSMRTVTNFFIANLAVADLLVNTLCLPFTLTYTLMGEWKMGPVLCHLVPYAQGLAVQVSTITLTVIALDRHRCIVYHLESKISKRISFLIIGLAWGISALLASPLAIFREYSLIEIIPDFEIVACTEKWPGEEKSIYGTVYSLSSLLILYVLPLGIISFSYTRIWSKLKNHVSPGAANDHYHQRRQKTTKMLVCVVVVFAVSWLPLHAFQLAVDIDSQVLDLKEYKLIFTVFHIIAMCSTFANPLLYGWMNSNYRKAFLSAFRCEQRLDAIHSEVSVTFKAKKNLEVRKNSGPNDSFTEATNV
NPY2 pot ag – NPY-Y2 potentiators or agonists, primary screen, cell-based; cells expressing NPY-Y2, potentiator/agonist read-out; activation, % at 3.6 µM; 220,000 tested, 0.45% active; AID 1359, 2008; in the data active = activation above about 27%;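 also: cells stimulated with NPY near EC25 plus isoproterenol at EC100; 0% = vehicle plus submaximal agonist and 100% = vehicle plus saturating agonist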
NPY-Y1 PAM-ag – NPY-Y1 receptor potentiators or agonists, primary screen, cell-based; Neuropeptide Y receptor type 1 (Homo sapiens), P25929; NPY-Y1 expressing cells, potentiator/agonist activation; activation, % at 3.6 µM; 220,000 tested, 0.37% active; AID 1304, 2008; in the data active = activation above about 33%, passing the limit was not always enough;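 also: cells stimulated with NPY at EC10 then isoproterenol at EC100; 0% = low agonist plus stimulus and 100% = saturating agonist plus stimulus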
NPY1 antag ctr – NPY-Y1 receptor antagonists, selectivity check, counter-screen for NPY-Y2 antagonist project, cell-based; shares compounds with NPY Y2 blocker; cell-based NPY-Y1 antagonism counterscreen; inhibition, % at 3.6 µM; 710 tested, 19% active; in the data active = inhibition above about 20%;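 also: cells challenged with NPY then isoproterenol with cAMP sensed through a CNG channel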
NPY2 antag conf – NPY-Y2 receptor antagonists, retest of hits, confirmation, HEK293-CNG cells, membrane potential fluorescence, triplicate | HEK293 NPY-Y2 CNG channel | inhibition, % at 2.8 µM | 710 tested, 32% active | AID 1257, 2008 | shares compounds with NPY Y2 blocker;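 active = mean inhibition of triplicate wells above the hit cutoff set in the primary screen, cut at about 17% in these data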;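 also: 0% = DMSO with NPY challenge and 100% = BIIE0246 high control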
* = called active by the depositor; nt = not tested or not shown. In the library only some 2.6% were active in any assay of this set; here they are far more common.

SMILES | NPY-Y1 antag | MT stabilizer | bCat nuc transl | NPY Y2 blocker | NPY2 pot ag | NPY-Y1 PAM-ag | NPY1 antag ctr | NPY2 antag conf
COc1ccc(/C=N/NC(=O)c2cccc(OC(F)(F)C(F)F)c2)cc1O | -1 | 1 | -2 | 17* | -12 | -25 | 3 | 2
Cc1cc(C)n(-c2nc(C)nc(N)n2)n1 | 6 | 2 | nt | 20* | 15 | 8 | 6 | 1
C=CCNCc1cccn1-c1sc2c(c1C#N)CCCC2 | 9 | 1 | 0 | 18* | 4 | 8 | 8 | 11
CC1CCCC(C)N1c1nnc(NC(=O)c2cc(-c3ccc(Br)cc3)on2)s1 (centres undefined) | -2 | 6 | -6 | 3 | 5 | -21 | nt | nt
O=C(NC1CCCCC1)C(c1cccnc1)N(CCc1ccccc1)C(=O)Cc1cccs1 (centres undefined) | 5 | 2 | -2 | 22* | -1 | -24 | 19 | 12
O=C1CSC(c2ccccc2)N1c1nnc(C23CC4CC(CC(C4)C2)C3)s1 (centres undefined) | -1 | 2 | -3 | 0 | 15 | 6 | nt | nt
COC(=O)c1cc2c(ccn2-c2ccc(F)cc2)n1Cc1ccc(C#N)cc1 | 1 | 3 | 2 | 19* | 1 | 0 | 10 | 9
CC(=O)C1=C(C)Nc2ncnn2C1c1ccc(Cl)cc1 (centres undefined) | 3 | 4 | -1 | 0 | 8 | -20 | nt | nt
Cc1cc2c(sc3c(C)ccc(C)c32)c(C)n1 | nt | nt | 1 | nt | -17 | 0 | nt | nt
CCOC(=O)Cn1c(=O)oc2cc(S(=O)(=O)NCCc3ccc(C)cc3)ccc21 | 3 | 5 | -2 | 13 | -13 | -10 | nt | nt
Nn1c(Cc2cccc3ccccc23)nnc1SCc1c(Cl)cccc1Cl | 2 | 2 | 0 | 20* | -23 | -29 | 17 | 41*
Cn1cnc([N+](=O)[O-])c1N=C(N)N | nt | nt | -1 | nt | -14 | 12 | nt | nt
C#CCn1c(S(=O)(=O)Cc2ccc(C)cc2)nc(-c2ccccc2)c1-c1ccccc1 | 16 | 2 | 11 | 21* | -17 | -20 | 15 | 11
COC(=O)c1cc2c(ccn2-c2ccc(F)cc2)n1CC(=O)N1CCN(C(=O)c2ccco2)CC1 | -1 | 3 | -2 | 4 | 3 | -15 | nt | nt
CC(C)Cn1c(/C=C/c2ccccc2)nc2ccccc21 | 9 | 3 | -2 | 18* | -18 | -35 | 13 | 16
O=C(O)C1C2C=CC3(CN(C/C=C/c4ccccc4)C(=O)C13)O2 (centres undefined) | -2 | 3 | -4 | 0 | 9 | -11 | nt | nt
c1ccc2c(c1)CCCC2C1=NCCN1 (centres undefined) | 1 | 3 | nt | 3 | 4 | 6 | nt | nt
O=c1n(Cc2ccc(Cl)cc2)c2sc3c(c2c2ncnn12)CCCC3 | 0 | 2 | nt | 41* | -15 | -31 | 22* | 32*
CN(CC(CC(=O)Nc1nncs1)c1ccccc1)S(=O)(=O)c1ccc(Br)cc1 (centres undefined) | 9 | 4 | 0 | 18* | -13 | -17 | 7 | 6
C/C(CC1CC(COCC(C)C)OC1=O)=N\NC(N)=S (centres undefined) | 3 | 6 | -3 | 27* | -10 | -14 | 2 | 1
COc1cc(C)c(C(C)C)cc1S(=O)(=O)n1cnc(C)c1 | 2 | 14* | 93* | 10 | -5 | -1 | nt | nt
O=C(O)CCNS(=O)(=O)c1ccc2c(c1)CCCC2 | 2 | 3 | -1 | nt | 1 | 6 | nt | nt
CC1CC(=O)Nc2ccccc2N1S(=O)(=O)c1cccc(Cl)c1 (centres undefined) | 4 | 1 | -3 | 4 | 6 | -11 | nt | nt
CC(=O)/C(C#N)=C1\NC(=O)C(Cc2ccccc2C)S1 (centres undefined) | nt | nt | 6 | nt | -6 | -12 | nt | nt
COc1cccc(C(c2nnnn2Cc2ccccc2)N2CCN(C3CCCC3)CC2)c1OC (centres undefined) | 0 | 3 | -1 | 18* | -12 | -34 | 6 | 6
SMILES | NPY-Y1 antag | MT stabilizer | bCat nuc transl | NPY Y2 blocker | NPY2 pot ag | NPY-Y1 PAM-ag | NPY1 antag ctr | NPY2 antag conf
CCC1Oc2ccc(C)cc2N(CC(=O)NCCC2=CCCCC2)C1=O (centres undefined) | 8 | 2 | -1 | 19* | 5 | 5 | 14 | 12
CCOc1ccc(Cc2c(Cl)nc(SC)nc2N(C)C)cc1 | 12 | 22* | 3 | 50* | -24 | -45 | 63* | 50*
CCc1ccc(/C=N/NC(=S)NCCc2ccccc2)cc1 | 19 | 1 | -4 | 33* | -13 | -4 | 28* | 30*
Cc1ccccc1Oc1cc(NC(=O)CCCn2nc(C)c([N+](=O)[O-])c2C)cc([N+](=O)[O-])c1 | -6 | 2 | nt | 1 | 22 | 16 | nt | nt
COc1ccccc1/C=N/NC(=O)C(=O)N1CCN(c2ccccc2OC)CC1 | 0 | 3 | 0 | 2 | 1 | -5 | nt | nt
Clc1ccc(OCCSc2nnnn2C2CCCCC2)cc1 | 16 | 4 | -4 | 22* | 1 | -11 | 17 | 21*
CC1=CC(C)(C)N(S(=O)(=O)c2ccc(F)cc2)c2ccc(C)cc21 | 16 | 24* | 33 | 19* | -33 | -15 | 15 | 7
C/C(=N\NC(=S)NCCc1ccccc1)c1ccc(C)cc1 | 10 | 2 | 0 | 17* | -20 | -27 | 15 | 15
Fc1ccc(Br)cc1C1C=C(c2ccc(Br)cc2)Nc2ncnn21 (centres undefined) | -2 | 49* | -11 | 3 | 0 | -9 | nt | nt
CCCc1nc2c(sc3nc4c(cc32)COC(C)(C)C4)c(=O)n1Cc1ccco1 | 13 | 1 | nt | 1 | -5 | -12 | nt | nt
O=C(NCC1CCCO1)c1cc(C(=O)C2CCCCC2)c[nH]1 (centres undefined) | 2 | 5 | 0 | nt | -18 | -11 | nt | nt
Cc1ccc(Nc2nnc(SCC(=O)NCc3ccco3)s2)cc1 | -1 | 3 | -3 | 5 | 2 | -2 | nt | nt

Screens as filed in PubChem.
